Laboratory results reported in ChEMBL document CHEMBL4390675, “Dopamine D4 Receptor-Selective Compounds Reveal Structure-Activity Relationships that Engender Agonist Efficacy” (J Med Chem, 2019).
Activity calls are given as the source filed them. No cut-off for these calls is given here.

Key:
D(3) dopamine receptor [1] = molecular target: T1, D(3) dopamine receptor (Homo sapiens, UniProt P35462); experiment: Antagonist activity at human D3 receptor expressed in CHOK1 cells assessed as inhibition of dopamine-induced beta-arrestin recruitment measured after 90 mins by luminescence assay; format: cell-based
Outline: (§1)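 Antagonist-mode PathHunter β-arrestin assay in CHO-K1 cells stably expressing human D2R long isoform or D3R, seeded overnight. Compound dilutions in PBS with 0.2 μM metabisulfite were co-incubated with an EC80 dopamine concentration for 90 min at 37 °C. Detection reagent was added for 45–60 min at room temperature, then luminescence was read. Values are % of dopamine EC80 response, from nonlinear regression of triplicate runs, n = 3–4.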

D(4) dopamine receptor [2] = molecular target: T2, D(4) dopamine receptor (Homo sapiens, UniProt P21917); experiment: Agonist activity at human D4 receptor expressed in CHOK1 cells assessed as inhibition of forskolin-induced cAMP accumulation measured after 30 mins by Eu-cAMP tracer based TR-FRET assay; format: functional, cell-based
T2 sequence (P21917 whole entry): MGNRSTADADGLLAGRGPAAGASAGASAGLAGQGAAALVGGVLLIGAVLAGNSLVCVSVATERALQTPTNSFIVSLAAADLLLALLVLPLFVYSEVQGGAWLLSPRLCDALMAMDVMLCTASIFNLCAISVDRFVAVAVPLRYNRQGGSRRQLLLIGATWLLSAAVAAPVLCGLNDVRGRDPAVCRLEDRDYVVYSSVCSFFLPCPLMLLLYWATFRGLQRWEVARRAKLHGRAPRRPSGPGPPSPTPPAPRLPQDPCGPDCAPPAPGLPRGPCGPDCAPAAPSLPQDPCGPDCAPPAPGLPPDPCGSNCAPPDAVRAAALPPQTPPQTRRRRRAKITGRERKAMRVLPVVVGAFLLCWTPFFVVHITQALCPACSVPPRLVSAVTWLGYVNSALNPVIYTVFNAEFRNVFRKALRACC
Outline: (§2)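 LANCE Ultra TR-FRET cAMP assay in CHO-K1 cells stably expressing human D2R long isoform or D4R. Cells were plated in HBSS/5 mM HEPES/0.2 μM metabisulfite, then immediately given compound plus forskolin (10 μM final) for 30 min at room temperature. Eu-cAMP tracer and ULight-anti-cAMP were added for 2 h in the dark. Values are % of maximal dopamine signal, nonlinear regression of triplicate runs, n = 3–4.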

D(3) dopamine receptor [3] = molecular target: T1, D(3) dopamine receptor; experiment: Displacement of [3H]N-methylspiperone from human D3 receptor expressed in HEK293 cell membranes measured after 60 mins by scintillation counting method
Outline: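 HEK293 cells stably expressing human D3R; membranes in EBSS buffer pH 7.4, stored at −80 °C. 20 μg protein/well with 0.4 nM [3H]N-methylspiperone (final), half-log dilutions in 30% DMSO, in triplicate. 60 min at room temperature, then GF/B filtration. Nonspecific binding with 10 μM (+)-butaclamol.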

D(4) dopamine receptor [4] = molecular target: T2, D(4) dopamine receptor; experiment: Displacement of [3H]N-methylspiperone from human D4.4 receptor expressed in HEK293 cell membranes measured after 60 mins by scintillation counting method
Outline: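 Frozen HEK293 membranes stably expressing human D4.4R (30 μg/well) in EBSS-bicarbonate buffer, pH 7.4, were incubated with 0.4 nM [3H]N-methylspiperone and half-log compound dilutions (30% DMSO vehicle) for 60 min at room temperature. Nonspecific binding was defined by 10 μM (+)-butaclamol. Samples were filtered on GF/B filters and counted by scintillation.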

D(2) dopamine receptor [5] = molecular target: T3, D(2) dopamine receptor (Homo sapiens, UniProt P14416); experiment: Agonist activity at human D2L receptor expressed in CHOK1 cells assessed as induction of beta-arrestin recruitment measured after 90 mins by luminescence assay; format: cell-based
Outline: (§3)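 PathHunter enzyme-complementation assay in CHO-K1 cells stably expressing human D2R long isoform, D3R or D4R, seeded overnight in Ham's F12/10% FBS. Compounds were diluted in PBS with 0.2 μM sodium metabisulfite and applied at multiple concentrations for 90 min at 37 °C. Detection reagent was added for 45–60 min at room temperature, then luminescence was read. Values are % of maximal dopamine response, from nonlinear regression of triplicate runs, mean ± SEM, n = 3–4.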

D(2) dopamine receptor [6] = molecular target: T3, D(2) dopamine receptor; experiment: Antagonist activity at human D2L receptor expressed in CHOK1 cells assessed as inhibition of dopamine-induced beta-arrestin recruitment measured after 90 mins by luminescence assay relative to control; format: cell-based; outline: as §1
D(2) dopamine receptor [7] = molecular target: T3, D(2) dopamine receptor; experiment: Antagonist activity at human D2L receptor expressed in CHOK1 cells assessed as inhibition of dopamine-induced beta-arrestin recruitment measured after 90 mins by luminescence assay; format: cell-based; outline: as §1
D(4) dopamine receptor [8] = molecular target: T2, D(4) dopamine receptor; experiment: Antagonist activity at human D4 receptor expressed in CHOK1 cells assessed as inhibition of dopamine-induced beta-arrestin recruitment measured after 90 mins by luminescence assay; format: cell-based
D(3) dopamine receptor [9] = molecular target: T1, D(3) dopamine receptor; experiment: Agonist activity at human D3 receptor expressed in CHOK1 cells assessed as induction of beta-arrestin recruitment measured after 90 mins by luminescence assay; format: cell-based; outline: as §3
D(2) dopamine receptor [10] = molecular target: T3, D(2) dopamine receptor; experiment: Antagonist activity at human D2L receptor expressed in CHOK1 cells assessed as suppression of dopamine-induced inhibition of forskolin-stimulated cAMP accumulation measured after 30 mins by Eu-cAMP tracer based TR-FRET assay relative to dopamine; format: cell-based; details: 0.5 h
D(2) dopamine receptor [11] = molecular target: T3, D(2) dopamine receptor; experiment: Agonist activity at human D2L receptor expressed in CHOK1 cells assessed as inhibition of forskolin-induced cAMP accumulation measured after 30 mins by Eu-cAMP tracer based TR-FRET assay; format: cell-based; outline: as §2
D(4) dopamine receptor [12] = molecular target: T2, D(4) dopamine receptor; experiment: Agonist activity at human D4 receptor expressed in CHOK1 cells assessed as induction of beta-arrestin recruitment measured after 90 mins by luminescence assay; format: cell-based; outline: as §3
D(4) dopamine receptor [13] = molecular target: T2, D(4) dopamine receptor; experiment: Antagonist activity at human D4 receptor expressed in CHOK1 cells assessed as suppression of dopamine-induced inhibition of forskolin-stimulated cAMP accumulation measured after 30 mins by Eu-cAMP tracer based TR-FRET assay; format: functional, cell-based
D(3) dopamine receptor [14] = molecular target: T1, D(3) dopamine receptor; experiment: Antagonist activity at human D3 receptor expressed in CHOK1 cells assessed as inhibition of dopamine-induced beta-arrestin recruitment measured after 90 mins by luminescence assay relative to control; format: cell-based; outline: as §1
[15] = molecular target: D(1A) dopamine receptor (Homo sapiens) (UniProt P21728); experiment: Agonist activity at D1 receptor (unknown origin) stably expressed in CHOK1 cells assessed as induction of beta-arrestin recruitment measured after 90 mins by luminescence assay; format: cell-based
[16] = molecular target: T4, D(4) dopamine receptor (Homo sapiens) (UniProt P21917); experiment: Agonist activity at human D4 receptor expressed in CHOK1 cells assessed as inhibition of forskolin-induced cAMP accumulation measured after 30 mins by Eu-cAMP tracer based TR-FRET assay relative to dopamine; format: functional, cell-based; outline: as §2
T4 sequence (whole entry): T2 sequence (P21917 whole entry)

D(3) dopamine receptor [17] = molecular target: T1, D(3) dopamine receptor; experiment: Agonist activity at human D3 receptor expressed in CHOK1 cells assessed as induction of beta-arrestin recruitment measured after 90 mins by luminescence assay relative to control; format: cell-based; outline: as §3
[18] = molecular target: D(1A) dopamine receptor (Homo sapiens) (UniProt P21728); experiment: Antagonist activity at D1 receptor (unknown origin) stably expressed in CHOK1 cells assessed as inhibition of dopamine-induced beta-arrestin recruitment measured after 90 mins by luminescence assay; format: cell-based
[19] = molecular target: D(1B) dopamine receptor (Homo sapiens) (UniProt P21918); experiment: Antagonist activity at D5 receptor (unknown origin) stably expressed in CHOK1 cells assessed as inhibition of dopamine-induced beta-arrestin recruitment measured after 90 mins by luminescence assay; format: cell-based
D(2) dopamine receptor [20] = molecular target: T3, D(2) dopamine receptor; experiment: Agonist activity at human D2L receptor expressed in CHOK1 cells assessed as inhibition of forskolin-induced cAMP accumulation measured after 30 mins by Eu-cAMP tracer based TR-FRET assay relative to dopamine; format: cell-based; details: 0.5 h
D(3) dopamine receptor [21] = molecular target: T1, D(3) dopamine receptor; experiment: Displacement of [3H](R)-(+)-7-OH-DPAT from human D3 receptor expressed in HEK293 cell membranes measured after 90 mins by scintillation counting method
Outline: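 Fresh HEK293 hD3R membranes (40 μg/well) in 50 mM Tris, 10 mM MgCl2, 1 mM EDTA, pH 7.4 were incubated with 0.5 nM [3H]-(R)-(+)-7-OH-DPAT and half-log compound dilutions in 30% DMSO for 90 min at room temperature. Nonspecific binding was defined with 10 μM (+)-butaclamol. Samples were filtered on PEI-soaked GF/B filters and counted by scintillation.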

[22] = molecular target: T4, D(4) dopamine receptor (Homo sapiens); experiment: Antagonist activity at human D4 receptor expressed in CHOK1 cells assessed as inhibition of dopamine-induced beta-arrestin recruitment measured after 90 mins by luminescence assay relative to control; format: cell-based; design: concentration or dose not given beside the values
[23] = molecular target: T4, D(4) dopamine receptor (Homo sapiens); experiment: Agonist activity at human D4 receptor expressed in CHOK1 cells assessed as induction of beta-arrestin recruitment measured after 90 mins by luminescence assay relative to control; format: cell-based; outline: as §3
[24] = molecular target: D(1B) dopamine receptor (Homo sapiens) (UniProt P21918); experiment: Agonist activity at D5 receptor (unknown origin) stably expressed in CHOK1 cells assessed as induction of beta-arrestin recruitment measured after 90 mins by luminescence assay; format: cell-based
D(2) dopamine receptor [25] = molecular target: T3, D(2) dopamine receptor; experiment: Agonist activity at human D2L receptor expressed in CHOK1 cells assessed as induction of beta-arrestin recruitment measured after 90 mins by luminescence assay relative to control; format: cell-based
Outline: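 PathHunter enzyme-complementation assay in CHO-K1 cells stably expressing human D2R long isoform, seeded 2625 cells/well and incubated overnight. Compounds diluted in PBS with 0.2 μM sodium metabisulfite, tested at multiple concentrations, 90 min at 37 °C. Detection reagent then 45–60 min at room temperature, luminescence read. Normalized to maximal dopamine response. Nonlinear regression of triplicate runs, n = 3–4.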

D(4) dopamine receptor [26] = molecular target: T2, D(4) dopamine receptor; experiment: Displacement of [3H](R)-(+)-7-OH-DPAT from human D4.4 receptor expressed in HEK293 cell membranes measured after 90 mins by scintillation counting method
Outline: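 HEK293 cells stably expressing human D4.4R; membranes used fresh in 50 mM Tris, 10 mM MgCl2, 1 mM EDTA, pH 7.4. 60 μg protein/well with 3 nM [3H]-(R)-(+)-7-OH-DPAT (final), half-log dilutions in 30% DMSO, in triplicate. 90 min at room temperature, then GF/B filtration. Nonspecific binding with 10 μM (+)-butaclamol.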

[27] = molecular target: T4, D(4) dopamine receptor (Homo sapiens); experiment: Antagonist activity at human D4 receptor expressed in CHOK1 cells assessed as suppression of dopamine-induced inhibition of forskolin-stimulated cAMP accumulation measured after 30 mins by Eu-cAMP tracer based TR-FRET assay relative to dopamine; format: functional, cell-based; design: concentration or dose not given beside the values

T1 sequence (P35462 whole entry, canonical isoform): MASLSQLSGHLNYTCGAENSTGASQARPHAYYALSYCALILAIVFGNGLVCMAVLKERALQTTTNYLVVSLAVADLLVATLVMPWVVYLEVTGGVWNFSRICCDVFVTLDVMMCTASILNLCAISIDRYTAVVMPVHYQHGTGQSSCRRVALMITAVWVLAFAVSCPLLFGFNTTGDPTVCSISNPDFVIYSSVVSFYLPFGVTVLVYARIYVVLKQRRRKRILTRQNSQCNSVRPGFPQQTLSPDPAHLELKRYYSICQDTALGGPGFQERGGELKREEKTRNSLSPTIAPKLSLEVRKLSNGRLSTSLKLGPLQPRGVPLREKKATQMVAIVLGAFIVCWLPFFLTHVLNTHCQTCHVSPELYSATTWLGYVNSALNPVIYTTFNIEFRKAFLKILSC
T3 sequence (P14416 whole entry, canonical isoform): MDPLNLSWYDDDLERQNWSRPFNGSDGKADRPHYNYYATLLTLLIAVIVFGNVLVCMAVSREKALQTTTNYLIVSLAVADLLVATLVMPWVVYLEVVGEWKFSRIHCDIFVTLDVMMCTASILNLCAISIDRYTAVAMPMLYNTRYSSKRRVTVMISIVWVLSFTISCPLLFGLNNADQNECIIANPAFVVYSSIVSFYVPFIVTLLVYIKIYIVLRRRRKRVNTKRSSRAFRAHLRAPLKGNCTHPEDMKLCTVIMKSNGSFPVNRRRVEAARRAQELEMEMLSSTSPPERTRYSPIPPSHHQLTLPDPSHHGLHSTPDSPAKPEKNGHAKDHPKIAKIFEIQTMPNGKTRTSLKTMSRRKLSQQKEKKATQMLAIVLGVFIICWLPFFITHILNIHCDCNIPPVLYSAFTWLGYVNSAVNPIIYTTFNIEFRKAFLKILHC
Chain of D(1B) dopamine receptor (Homo sapiens) (P21918 whole entry): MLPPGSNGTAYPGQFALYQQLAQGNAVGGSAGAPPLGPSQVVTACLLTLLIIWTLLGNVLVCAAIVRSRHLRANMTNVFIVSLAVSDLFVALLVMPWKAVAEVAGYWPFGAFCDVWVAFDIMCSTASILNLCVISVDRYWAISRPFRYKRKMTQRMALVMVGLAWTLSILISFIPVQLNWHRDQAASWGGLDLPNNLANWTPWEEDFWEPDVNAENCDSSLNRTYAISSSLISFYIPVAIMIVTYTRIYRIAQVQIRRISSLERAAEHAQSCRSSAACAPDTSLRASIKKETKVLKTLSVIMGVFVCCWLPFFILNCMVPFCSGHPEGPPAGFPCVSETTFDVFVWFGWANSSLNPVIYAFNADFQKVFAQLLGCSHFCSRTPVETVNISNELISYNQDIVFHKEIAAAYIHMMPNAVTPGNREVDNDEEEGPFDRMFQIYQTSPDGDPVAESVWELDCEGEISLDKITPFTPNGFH
Chain of D(1A) dopamine receptor (Homo sapiens) (P21728 whole entry): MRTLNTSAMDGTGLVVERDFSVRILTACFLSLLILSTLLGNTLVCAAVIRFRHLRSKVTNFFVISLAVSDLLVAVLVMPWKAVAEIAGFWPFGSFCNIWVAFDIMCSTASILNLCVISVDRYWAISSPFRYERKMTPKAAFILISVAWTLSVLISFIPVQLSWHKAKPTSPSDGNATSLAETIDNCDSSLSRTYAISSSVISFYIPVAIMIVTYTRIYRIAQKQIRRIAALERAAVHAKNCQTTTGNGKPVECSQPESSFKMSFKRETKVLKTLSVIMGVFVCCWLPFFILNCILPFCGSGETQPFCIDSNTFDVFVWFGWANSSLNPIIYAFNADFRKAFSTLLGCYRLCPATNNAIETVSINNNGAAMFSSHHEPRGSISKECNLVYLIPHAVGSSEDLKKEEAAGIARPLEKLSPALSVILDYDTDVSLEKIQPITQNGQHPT

## O=C(CN1CCN(c2ccccn2)CC1)Nc1cncnc1
D(3) dopamine receptor [1]
  IC50: Not Active
D(4) dopamine receptor [2]
  EC50: Not Active
D(3) dopamine receptor [3]
  Ki: > 50000 nM
D(4) dopamine receptor [4]
  Ki: 39300 nM
D(2) dopamine receptor [5]
  EC50: Not Active
D(2) dopamine receptor [6]
  INH: Not Active
D(2) dopamine receptor [7]
  IC50: Not Active
D(4) dopamine receptor [8]
  IC50: Not Active
D(3) dopamine receptor [9]
  EC50: Not Active
D(2) dopamine receptor [10]
  inhibition (INH): 98.1%
D(2) dopamine receptor [11]
  EC50: Not Active
D(4) dopamine receptor [12]
  EC50: Not Active
D(4) dopamine receptor [13]
  IC50: > 100000 nM

## Cc1cccc(NC(=O)CN2CCN(c3ncccn3)CC2)c1
D(3) dopamine receptor [1]; read-out: IC50
  IC50: > 100000 nM
D(4) dopamine receptor [2]; read-out: EC50
  EC50: 3.4 nM
D(3) dopamine receptor [3]
  Ki: > 10000 nM
D(3) dopamine receptor [14]
  inhibition: inactive
[15]
  Activity: inactive
[16]
  Emax: 64.6%
D(4) dopamine receptor [4]
  Ki: 318 nM
D(3) dopamine receptor [17]
  Emax: 58.4%
[18]
  inhibition: inactive
[19]
  inhibition: inactive
D(2) dopamine receptor [20]
  Emax: 54.4%
D(3) dopamine receptor [21]
  Ki: 5990 nM
D(4) dopamine receptor [8]; read-out: IC50
  IC50: 197 nM
D(3) dopamine receptor [9]; read-out: EC50
  EC50: 5580 nM
[22]
  inhibition: 80.6%
D(4) dopamine receptor [12]; read-out: EC50
  EC50: 278 nM
[23]
  Emax: 24.7%
D(4) dopamine receptor [13]
  IC50: 463 nM
[24]
  Activity: inactive
D(2) dopamine receptor [25]
  Emax: 39.6%
D(4) dopamine receptor [26]
  Ki: 5.66 nM
[27]
  inhibition: 45%
